Hits are enriched below; roughly 8.7% of the tested compounds scored in any of these assays.
Ecoli tolC: blocks growth of E. coli BW25113 tolC mutant; OD615; growth inhibition, % at 10 µM (by protocol); AID 573; 65,000 tested, 2.2% active;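 active = growth inhibition at or above a cutoff equal to the mean over every tested compound plus 3 SD, cut at about 60% in these data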;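 also: growth measured after 20 h incubation at 37 °C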
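signal = optical density read at 615 nm | test system = E. coli ΔtolC::kan strain BW25113 | timing = 20 h compound exposure of bacteria at 37 °C | buffer or medium = LB medium plus 50 µg/mL kanamycin | compound dosing = 10 µM final, single dose | evaluation = % inhibition of E. coli growth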
Ecoli WT expand: blocks growth of wild type E. coli BW25113; OD600 absorbance; growth inhibition, % at 100 µM; 98,000 tested, 0.15% active; AID 710;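 active = growth inhibition above about 50% at one test dose, limit read from the data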;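 also: growth measured after 20 h incubation at 37 °C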
PostGolgi ctrl: yeast control strain growth, post-Golgi counter-screen; 98,000 tested, 5% active; AID 738; inhibition, % at 10 µM; efflux-deficient yeast background strain, growth absorbance A615, 16 h
Cav3 T inh: inhibitors of human Cav3.2 T-type calcium channel. O95180. Cav3.2-expressing cells, Fluo-4 calcium fluorescence FDSS; active compounds read low. B-score at 10 µM. 100,000 tested, 4% active. AID 449739;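 active = single-dose well whose peak fluorescence ratio is a statistical outlier from its plate by either plate-standardised score or position-corrected B-score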
PTK2B oligo ant: blocks oligomerization of human Pyk2 in cells; Q14289; Q293 cells, Pyk2 FERM NanoBiT luminescence; active compounds read low; z-score (the deposit names both 25 µM and 10 µM); 99,000 tested, 0.83% active;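 active = Z-score of -3 or lower, scaled per plate to the spread of control and sample wells; inactive = z-score above -3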;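 also: negative z-score means lost luminescence so less FERM oligomerization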
Target sequence (Q14289 whole entry, looked up): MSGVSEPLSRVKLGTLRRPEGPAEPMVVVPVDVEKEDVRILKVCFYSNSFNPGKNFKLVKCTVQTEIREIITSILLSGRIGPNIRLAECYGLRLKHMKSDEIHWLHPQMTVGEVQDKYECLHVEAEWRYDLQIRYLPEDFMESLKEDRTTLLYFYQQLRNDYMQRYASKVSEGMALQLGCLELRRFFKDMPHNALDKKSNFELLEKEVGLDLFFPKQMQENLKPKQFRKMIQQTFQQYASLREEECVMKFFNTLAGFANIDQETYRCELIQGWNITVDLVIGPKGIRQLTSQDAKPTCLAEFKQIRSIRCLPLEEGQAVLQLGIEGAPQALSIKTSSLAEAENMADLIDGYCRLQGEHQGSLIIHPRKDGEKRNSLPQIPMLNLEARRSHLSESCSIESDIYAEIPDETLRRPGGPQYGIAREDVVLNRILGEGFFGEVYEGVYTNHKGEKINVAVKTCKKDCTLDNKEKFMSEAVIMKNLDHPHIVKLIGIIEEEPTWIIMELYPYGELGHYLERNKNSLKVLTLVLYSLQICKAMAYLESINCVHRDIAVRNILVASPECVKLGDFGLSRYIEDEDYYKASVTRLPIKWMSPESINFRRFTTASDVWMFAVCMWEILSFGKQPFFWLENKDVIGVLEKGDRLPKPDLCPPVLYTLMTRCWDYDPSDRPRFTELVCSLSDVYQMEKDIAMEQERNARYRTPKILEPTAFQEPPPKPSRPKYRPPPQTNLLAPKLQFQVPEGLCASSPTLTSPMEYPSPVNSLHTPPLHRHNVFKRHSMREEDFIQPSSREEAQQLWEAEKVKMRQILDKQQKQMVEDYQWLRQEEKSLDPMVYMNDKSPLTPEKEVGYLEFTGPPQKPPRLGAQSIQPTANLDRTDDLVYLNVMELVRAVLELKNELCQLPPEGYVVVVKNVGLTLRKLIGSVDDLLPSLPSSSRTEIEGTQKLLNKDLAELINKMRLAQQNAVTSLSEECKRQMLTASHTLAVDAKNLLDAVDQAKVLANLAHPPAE
PostGolgi yeast: growth inhibition of a yeast mutant, post-Golgi transport screen; post-Golgi transport phenotypic cell assay; inhibition, % at 10 µM; 98,000 tested, 0.9% active; AID 739;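 also: yeast cells grown in 1536-well plates; yeast grown about 18 h at 30C before absorbance read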
Numbers without * were called inactive; · = no result given. Rule as the data show it, unless noted: active = inhibition above about 30%; inactive = the rest.

SMILES | Ecoli tolC | Ecoli WT expand | PostGolgi ctrl | Cav3 T inh | PTK2B oligo ant | PostGolgi yeast
Cc1csc(/C(=N\O)c2csc(C)n2)n1 | -18 | 6 | -13 | 1.7 | 1.3 | 2
N#Cc1c(C(F)(F)F)cc(-c2ccccc2)[nH]c1=O | · | -6 | -10 | -2.8 | 0.62 | -4
NS(=O)(=O)c1cc2c(cc1C(F)(F)F)NC(Cc1ccccc1)NS2(=O)=O (configuration not stated) | 8 | · | · | · | · | ·
CCc1nc(SCc2ccc(F)cc2)[nH]c(=O)c1C#N | · | · | · | -7.7* | -0.27 | ·
Cc1noc(C)c1CSc1nc2ccccc2n1CCc1ccccc1 | 33 | -6 | 21 | -4.1* | -1.1 | 8
COc1ccc(OC)c(NC(=O)COC(=O)c2c3c(nc4ccccc24)CCCC3)c1 | · | 0 | 11 | -0.89 | -4.4* | 16
O=C(Nc1ccc(Br)c(Cl)c1)c1ccco1 | 100* | 5 | 12 | -0.77 | -0.71 | 27
COc1cccc(CNc2ccc(N3CCC(C)CC3)cc2)c1OC | · | · | · | -7.7* | -0.3 | ·
c1ccc(Cn2nnnc2C(c2ccncc2)N2CCOCC2)cc1 (configuration not stated) | -7 | -3 | -2 | 0.014 | 0.96 | 6
c1ccc(-c2nc3cc(Cc4ccc5oc(-c6ccccn6)nc5c4)ccc3o2)nc1 | -24 | · | · | · | · | ·
CCc1ccc(CNCCSc2nnnn2C)cc1 | · | 3 | 10 | 0.69 | 0.11 | -3
Cc1cccc(CSc2nnc(-c3cccs3)n2Cc2ccco2)c1 | · | -12 | 24 | -5.5* | -1.7 | -5
O=[N+]([O-])c1ccc2c(c1)C(N1CCOCC1)/C(=C/COc1ccc3ccccc3c1Br)O2 (configuration not stated) | · | -11 | 9 | -2.4 | 0.4 | -1
COC(=O)CCC(=O)Nc1cccc2ccccc12 | · | 6 | 34* | 0.44 | 0.1 | 11
CCNc1nc(NCC)nc(-n2nc(C)cc2C)n1 | 54 | 9 | 20 | 0.082 | 0.96 | 5
O=C(CCn1cnc2ccccc2c1=O)Nc1ccc(S(=O)(=O)N2CCCC2)cc1 | -11 | 4 | 10 | 1.2 | -0.31 | 2
COc1ccc(CCNC(=O)c2cc3sc(Cl)cc3n2C)cc1OC | 63* | 0 | 10 | · | · | 14
CC(C)C(C)NC(=O)COc1ccc(Sc2ccc(OCC(=O)NC(C)C(C)C)cc2)cc1 (configuration not stated) | · | · | · | · | -1 | ·
CC(C)(C)OC(=O)N[C@@H](Cc1ccccc1)[C@H](O)c1ccco1 | · | · | · | 0.0043 | · | ·
O=C(CSc1ccccn1)Nc1nc2ccc(Br)cc2s1 | · | -3 | 22 | 0.051 | -1.5 | 13
C=CCOC(=O)C1=C[C@@H](c2csc3ccccc23)[C@H](CCCO)[C@@H](OCC)O1 | · | · | · | -1.1 | · | ·
Cn1c(=O)n(CCc2ccccc2)c(=O)c2c1nc1n2CCCN1CCc1ccccc1 | 76* | -26 | 37* | · | -2.9 | 6
COc1ccc(CCNc2c(N)n(Cc3ccccc3)c(=O)[nH]c2=O)cc1OC | -1 | 2 | 3 | -0.083 | -0.18 | 4
Cc1ccc(OC(=O)c2ccc(N3CCOCC3)c([N+](=O)[O-])c2)cc1 | · | -6 | 38* | -0.28 | -0.03 | -22
CCC(C(=O)c1ccc(O)cc1)c1ccccc1 (configuration not stated) | 22 | 14 | 36* | -3.6 | -0.12 | 1
SMILES | Ecoli tolC | Ecoli WT expand | PostGolgi ctrl | Cav3 T inh | PTK2B oligo ant | PostGolgi yeast
Cc1ccccc1C(=O)NCc1nnc(SCC(=O)N2CCN(c3ccccc3)CC2)n1C | · | 3 | 16 | -0.011 | 2.6 | 2
O/N=C(\c1ccc(Cl)cc1)c1cc2ccccc2o1 | 98* | -3 | 34* | · | -0.87 | 15
COC(=O)c1ccc(Sc2ccccc2NS(=O)(=O)c2ccc(C)cc2)nc1 | · | -5 | 20 | -3.1 | 0.22 | 24
O=C(Nc1ccc2c(c1)OCO2)C(c1ccccc1)N1CCN(C(=O)c2ccco2)CC1 (configuration not stated) | 3 | 4 | -3 | -0.16 | -1.1 | -10
O=C(O)c1ccccc1OCCOc1ccccc1C(=O)O | -13 | 8 | 44* | -0.58 | 0.91 | -8
CC(=O)Nc1ccc(NC(=O)Cn2cnc3c(cnn3C(C)(C)C)c2=O)cc1 | -7 | 5 | 9 | -0.1 | · | -3
Cc1cc(C(F)(F)F)nc(NCc2ccc(F)cc2)n1 | 14 | 9 | 11 | -5.4* | -1.2 | 2
COC(=O)CNC(=O)CCCCC(=O)NCC(=O)OC | -24 | -1 | 1 | 0.63 | 0.99 | -4
CCC(C)n1cnc2c(c1=O)c1nc3ccccc3nc1n2Cc1ccc(OC)cc1 (configuration not stated) | · | -11 | 36* | -2.1 | -0.06 | -5
Cc1ccc(-c2nn(-c3cc(Cl)ccc3[N+](=O)[O-])c(=O)c3ccccc23)cc1C | · | -15 | 21 | -4.6* | -0.57 | 1
O=c1c(Cc2ccc(Cl)cc2)c(O)ccn1Cc1cccc(Cl)c1 | · | -2 | 24 | 0.077 | -1.1 | 0
Cc1ccc(-c2cc(C(=O)NCc3ccc4c(c3)OCO4)no2)cc1 | 7 | -17 | 3 | -0.24 | -1 | 3
COc1ccc(C2NC(=O)NC(C)=C2C(=O)OCc2ccc3c(c2)OCO3)cc1OC (configuration not stated) | · | · | · | 1.2 | -1.3 | ·
CC(C)CC(/C(O)=C(\C#N)c1nc2ccccc2[nH]1)N1C(=O)c2ccccc2C1=O (configuration not stated) | 24 | 4 | -3 | -6.6* | -2.6 | -1
Cc1cccc(NC(=O)C(c2cccc([N+](=O)[O-])c2)N2CCCCC2)c1 (configuration not stated) | · | -2 | 25 | -8* | -0.74 | 17
COc1ccc(CCNC(=O)COc2ccc(S(=O)(=O)N3CCOCC3)cc2)cc1OC | 2 | -1 | 10 | -4.3* | -0.15 | 1
C=C(C)Cn1c(SCC(=O)O)nnc1-c1ccccc1 | · | -6 | 25 | 0.54 | 0.29 | -5
Cc1ccc(NS(=O)(=O)c2cc(C(=O)NCCSc3ccc(C)cc3)ccc2C)cc1 | · | -14 | 36* | -4.4* | -1.4 | -9
C[C@H](NC(=O)CCC1CCC(=O)N1)c1ccccc1 (some centres not stated) | · | · | · | 0.74 | · | ·
CCCCC(=O)NC(Nc1nc(C2CC2)cs1)(C(=O)OCC)C(F)(F)F (configuration not stated) | 25 | 2 | 36* | -1.5 | -0.14 | -1
Cc1sc2nc(SCc3ccccc3)n(Cc3ccco3)c(=O)c2c1C | · | -24 | 7 | -1.9 | -0.74 | 1
Cc1ccc(/C=C2\CCC3=C2OC(N)=C(C#N)C3c2ccc(C)cc2)cc1 (configuration not stated) | · | -12 | 17 | -6.5* | -0.27 | -1
COc1ccc(N2C(=O)CC2(/C=C/c2ccccc2OC)C(=O)NC2CCCC2)cc1 (configuration not stated) | · | · | · | -5.4* | -2.9 | ·
